{"source": "paper PMC6218015", "about": "(ACS Chemical Biology, 2017)", "key": {"[1]": {"target": "T1, tag-free ATAD2 (Homo sapiens, UniProt Q6PL18)", "T1 sequence (Q6PL18 981-1108)": "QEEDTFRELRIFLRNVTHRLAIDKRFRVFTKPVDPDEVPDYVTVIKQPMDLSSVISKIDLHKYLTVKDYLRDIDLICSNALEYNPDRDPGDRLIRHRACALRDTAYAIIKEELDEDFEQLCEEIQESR", "experiment": "Native mass spectrometry", "assay_type": "binding", "details": "10 μM ATAD2 BD, 5 μM compound"}, "[2]": {"target": "T2, His-ATAD2 BD (Homo sapiens, UniProt Q6PL18)", "T2 sequence (Q6PL18 981-1108)": "T1 sequence (Q6PL18 981-1108)", "experiment": "AlphaScreen binding competition assay, tetra-acetylated H4 peptide", "summary_of_the_method": "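Competition for binding of acetylated histone H4 N-terminal peptides to the ATAD2 bromodomain, titrated with increasing test compound. TR-FRET read-out for mono- and tetra-acetylated peptides; AlphaScreen read-out for the tetra-acetylated peptide. Normalized signals plotted against compound dose and fitted to a four-parameter logistic equation to obtain IC50.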"}, "[3]": {"tested_on": "HMEC nontransformed mammary epithelial cells", "experiment": "Growth inhibition of nontransformed cells", "assay_type": "cell-based", "details": "HMEC vs MCF7 and MDA-MB-231"}, "[4]": {"target": "T3, untagged ATAD2 BD (Homo sapiens, UniProt Q6PL18)", "T3 sequence (Q6PL18 981-1108)": "T1 sequence (Q6PL18 981-1108)", "experiment": "Size exclusion chromatography", "assay_type": "binding", "details": "molar ratio 1:1"}, "[5]": {"target": "T4, GST-ATAD2 BD (Homo sapiens, UniProt Q6PL18)", "T4 sequence (Q6PL18 981-1108)": "T1 sequence (Q6PL18 981-1108)", "experiment": "Microscale thermophoresis", "assay_type": "binding", "details": "MST", "summary_of_the_method": "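Fluorescence-labeled GST-ATAD2 incubated with vehicle or increasing test compound concentrations. Thermophoresis traces recorded in real time. Averaged steady-state MST signals plotted against dose and fitted to a 1:1 binding model to derive KD.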"}, "[6]": {"tested_on": "panel of 354 kinases", "experiment": "Kinase panel overall", "assay_type": "biochemical, human"}, "[7]": {"target": "T5, ATAD2 (Homo sapiens, UniProt Q6PL18)", "T5 sequence (Q6PL18 981-1108 limits assumed)": "T1 sequence (Q6PL18 981-1108)", "experiment": "BROMOscan", "assay_type": "binding"}, "[8]": {"tested_on": "other members of the BD family", "experiment": "TSA bromodomain selectivity panel", "assay_type": "binding", "details": "10 μM", "summary_of_the_method": "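Thermal shift assay across the bromodomain family. Melting curves of each bromodomain were acquired with 10 μM test compound or with vehicle. Compound effects were taken from the melting-curve comparison and mapped onto the bromodomain phylogenetic tree.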"}, "[9]": {"tested_on": "ATAD2 target genes in MCF7 cells", "experiment": "Gene expression study with quantitative PCR", "assay_type": "cell-based", "details": "MCF7, 24 h, up to 6.67 µM"}, "[10]": {"target": "T6, FLAG tagged ATAD2 (342 - 1390) (Homo sapiens, UniProt Q6PL18)", "T6 sequence (Q6PL18 342-1390)": "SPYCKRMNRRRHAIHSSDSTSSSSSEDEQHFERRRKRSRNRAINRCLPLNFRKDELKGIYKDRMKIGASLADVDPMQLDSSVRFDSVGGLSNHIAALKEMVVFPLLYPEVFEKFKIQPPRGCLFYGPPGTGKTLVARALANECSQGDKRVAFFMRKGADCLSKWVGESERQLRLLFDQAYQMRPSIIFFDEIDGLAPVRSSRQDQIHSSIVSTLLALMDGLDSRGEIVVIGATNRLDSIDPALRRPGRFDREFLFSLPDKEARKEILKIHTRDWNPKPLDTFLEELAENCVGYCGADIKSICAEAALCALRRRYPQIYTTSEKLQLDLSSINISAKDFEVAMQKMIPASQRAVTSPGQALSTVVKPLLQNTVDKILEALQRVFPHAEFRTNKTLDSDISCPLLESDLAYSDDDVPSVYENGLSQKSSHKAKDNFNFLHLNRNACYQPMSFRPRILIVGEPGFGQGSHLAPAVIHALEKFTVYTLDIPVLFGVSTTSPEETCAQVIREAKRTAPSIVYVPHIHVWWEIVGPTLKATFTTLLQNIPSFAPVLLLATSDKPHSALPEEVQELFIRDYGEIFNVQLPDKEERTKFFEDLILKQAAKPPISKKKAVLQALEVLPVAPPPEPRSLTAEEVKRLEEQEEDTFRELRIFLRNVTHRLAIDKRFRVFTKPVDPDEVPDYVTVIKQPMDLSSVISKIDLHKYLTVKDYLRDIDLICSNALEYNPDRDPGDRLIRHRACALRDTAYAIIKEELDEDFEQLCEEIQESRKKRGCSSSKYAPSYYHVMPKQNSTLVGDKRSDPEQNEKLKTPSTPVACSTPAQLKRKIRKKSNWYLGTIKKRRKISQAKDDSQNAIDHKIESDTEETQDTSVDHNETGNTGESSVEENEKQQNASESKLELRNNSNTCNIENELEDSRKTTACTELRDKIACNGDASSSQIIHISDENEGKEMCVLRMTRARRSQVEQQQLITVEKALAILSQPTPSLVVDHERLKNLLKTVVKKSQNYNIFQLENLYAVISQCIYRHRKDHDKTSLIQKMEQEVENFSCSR", "experiment": "AlphaScreen, ATAD2 construct including the ATPase domain", "assay_type": "binding", "details": "larger ATAD2 construct including the ATPase domain", "summary_of_the_method": "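Binding competition between ATAD2 and an acetylated histone H4 peptide, read by AlphaScreen over increasing test compound concentrations. Signals were normalized, plotted against dose and fitted to a four-parameter logistic equation to give potency.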"}, "[11]": {"experiment": "Permeability", "assay_type": "in vitro ADME", "details": "Caco-2 assay"}, "[12]": {"target": "T7, GFP-tagged full-length wild type ATAD2 in MCF7 cells (Homo sapiens, UniProt Q6PL18)", "T7 sequence (Q6PL18 1-1390)": "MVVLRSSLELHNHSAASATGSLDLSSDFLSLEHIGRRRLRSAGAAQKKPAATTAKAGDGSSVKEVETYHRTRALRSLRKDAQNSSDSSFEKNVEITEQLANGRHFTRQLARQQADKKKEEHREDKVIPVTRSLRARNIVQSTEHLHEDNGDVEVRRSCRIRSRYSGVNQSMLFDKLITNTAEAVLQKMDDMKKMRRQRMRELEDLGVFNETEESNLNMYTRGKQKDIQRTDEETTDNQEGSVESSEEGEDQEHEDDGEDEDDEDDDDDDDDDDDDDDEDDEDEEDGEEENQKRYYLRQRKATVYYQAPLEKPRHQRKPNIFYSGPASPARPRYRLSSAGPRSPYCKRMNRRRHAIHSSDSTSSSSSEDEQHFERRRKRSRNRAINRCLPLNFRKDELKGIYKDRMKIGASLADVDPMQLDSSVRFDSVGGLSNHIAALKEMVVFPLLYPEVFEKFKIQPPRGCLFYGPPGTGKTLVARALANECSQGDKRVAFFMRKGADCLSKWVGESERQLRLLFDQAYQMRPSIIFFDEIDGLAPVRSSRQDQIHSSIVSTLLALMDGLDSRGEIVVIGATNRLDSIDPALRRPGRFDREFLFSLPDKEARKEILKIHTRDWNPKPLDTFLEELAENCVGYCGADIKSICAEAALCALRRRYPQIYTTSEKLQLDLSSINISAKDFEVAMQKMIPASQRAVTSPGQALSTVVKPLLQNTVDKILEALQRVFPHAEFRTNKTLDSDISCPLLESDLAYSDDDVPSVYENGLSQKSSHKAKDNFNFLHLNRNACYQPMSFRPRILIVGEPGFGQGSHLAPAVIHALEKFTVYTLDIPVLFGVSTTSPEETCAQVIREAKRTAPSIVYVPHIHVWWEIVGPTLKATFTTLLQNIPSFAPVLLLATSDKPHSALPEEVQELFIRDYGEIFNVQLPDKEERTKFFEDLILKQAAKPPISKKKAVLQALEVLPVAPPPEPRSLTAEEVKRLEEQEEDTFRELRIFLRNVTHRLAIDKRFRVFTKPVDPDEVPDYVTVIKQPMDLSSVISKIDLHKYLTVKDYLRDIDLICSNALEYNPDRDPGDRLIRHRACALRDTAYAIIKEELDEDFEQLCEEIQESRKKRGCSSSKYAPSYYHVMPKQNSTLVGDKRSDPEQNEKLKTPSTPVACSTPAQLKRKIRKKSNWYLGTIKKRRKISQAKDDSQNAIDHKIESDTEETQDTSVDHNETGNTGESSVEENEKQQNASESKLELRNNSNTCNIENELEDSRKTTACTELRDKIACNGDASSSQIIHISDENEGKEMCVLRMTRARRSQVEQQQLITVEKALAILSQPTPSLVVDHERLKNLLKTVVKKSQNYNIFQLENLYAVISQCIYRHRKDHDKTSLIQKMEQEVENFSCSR", "experiment": "Fluorescence recovery after photobleaching", "assay_type": "cell-based", "summary_of_the_method": "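MCF7 cells transfected with GFP-tagged full-length wild-type ATAD2; BD-mutant and ATPase-mutant constructs run as comparators. Cells treated with 1 μM test compound for 1 h, then a defined area photobleached. Half fluorescence recovery time measured in the bleached area from at least 15 cells per group, reported as mean with standard error of the mean.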"}}}
{"smiles": "COc1cc(Cl)c(C(=O)N[C@@H](CN[C@H]2CC[C@@H](N)CC2)Cc2ccc(C#N)cc2)cc1-c1ccc(CN[C@H](C)c2ccc(C)cc2)o1", "note": "[BAY-850]", "values": [{"measurement": "binding to ATAD2 by native MS", "setting": "[1]", "result": "one BAY-850 molecule binds to an ATAD2 dimer"}, {"measurement": "IC50", "setting": "[2]", "result": 157, "unit": "nM"}, {"measurement": "growth inhibition of nontransformed vs cancer cells", "setting": "[3]", "result": "similarly active on the nontransformed and cancer cells"}, {"measurement": "ATAD2 dimerisation in SEC elution profile", "setting": "[4]", "result": "compound-induced shift from the ATAD2-monomer to ATAD2-dimer form"}, {"measurement": "Kd", "setting": "[5]", "result": 85, "unit": "nM"}, {"measurement": "inhibitory activity in kinase panel", "setting": "[6]", "result": "no inhibitory activity"}, {"measurement": "Kd", "setting": "[7]", "result": 115, "unit": "nM"}, {"measurement": "effect on thermal stability of other BD family members", "setting": "[8]", "result": "not observed for other members of the BD family"}, {"measurement": "expression of ATAD2 target genes", "setting": "[9]", "result": "did not affect the expression"}, {"measurement": "inhibition of tetra-acetylated H4 peptide binding", "setting": "[10]", "result": "inhibited tetra-acetylated H4 peptide binding"}, {"measurement": "permeability", "setting": "[11]", "result": "moderate permeability"}, {"measurement": "concentration of maximal on-target cellular activity", "setting": "[12]; FRAP, MCF7", "result": 1, "unit": "µM"}, {"measurement": "Recovery t1/2", "setting": "[12]; MCF7 cells, 1 μM for 1 h, mean ± SEM", "result": "6.3 ± 1.2", "unit": "s"}]}
